Measurements published in the M2OR odorant receptor database.

Key:
Conditions in all cases: stereoisomer not certain
OR4Q3 (Homo sapiens) = target: T1, OR4Q3 (Homo sapiens) (UniProt Q8NH05)
T1 sequence (whole entry): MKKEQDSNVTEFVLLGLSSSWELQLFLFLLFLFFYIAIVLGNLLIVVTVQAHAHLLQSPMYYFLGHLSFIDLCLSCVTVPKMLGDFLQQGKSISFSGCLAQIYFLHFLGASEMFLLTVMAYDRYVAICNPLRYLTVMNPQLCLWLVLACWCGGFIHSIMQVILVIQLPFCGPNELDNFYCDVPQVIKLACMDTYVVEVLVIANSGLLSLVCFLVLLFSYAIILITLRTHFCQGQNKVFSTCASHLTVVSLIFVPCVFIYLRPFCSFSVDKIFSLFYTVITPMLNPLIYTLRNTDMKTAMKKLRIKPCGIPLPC
Outline: (§1)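 Each entry records the cell line, G-protein, co-transfected protein and tags used. Methods varied with the source, often transient luciferase assays in mammalian cell lines. A receptor–molecule pair is called responsive (active) if the original authors judged its signal statistically different from baseline and non-responsive (inactive) otherwise.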

OR4Q3 = system: OR4Q3
Outline: as §1

OR4P4 (Homo sapiens) = OR4P4 (Homo sapiens) (UniProt Q8NGL7)
Outline: as §1

OR4Q2 (Homo sapiens) = OR4Q2 (Homo sapiens) (UniProt P0C623)
Outline: as §1

OR4S1 (Homo sapiens) = OR4S1 (Homo sapiens) (UniProt Q8NGB4)
Outline: as §1

OR4S2 (Homo sapiens) = OR4S2 (Homo sapiens) (UniProt Q8NH73)
Outline: as §1

OR4X1 (Homo sapiens) = OR4X1 (Homo sapiens) (UniProt Q8NH49)
Outline: as §1

OR4X2 (Homo sapiens) = OR4X2 (Homo sapiens) (UniProt Q8NGF9)
Outline: as §1

OR51A2 (Homo sapiens) = OR51A2 (Homo sapiens) (UniProt Q8NGJ7)
Outline: as §1

OR51A4 (Homo sapiens) = OR51A4 (Homo sapiens) (UniProt Q8NGJ6)
Outline: as §1

OR51A7 (Homo sapiens) = OR51A7 (Homo sapiens) (UniProt Q8NH64)
Outline: as §1

OR51B2 (Homo sapiens) = OR51B2 (Homo sapiens) (UniProt Q9Y5P1)
Outline: as §1

OR51B4 (Homo sapiens) = OR51B4 (Homo sapiens) (UniProt Q9Y5P0)
Outline: as §1

OR51B5 (Homo sapiens) = target: T2, OR51B5 (Homo sapiens) (UniProt Q9H339)
T2 sequence (whole entry): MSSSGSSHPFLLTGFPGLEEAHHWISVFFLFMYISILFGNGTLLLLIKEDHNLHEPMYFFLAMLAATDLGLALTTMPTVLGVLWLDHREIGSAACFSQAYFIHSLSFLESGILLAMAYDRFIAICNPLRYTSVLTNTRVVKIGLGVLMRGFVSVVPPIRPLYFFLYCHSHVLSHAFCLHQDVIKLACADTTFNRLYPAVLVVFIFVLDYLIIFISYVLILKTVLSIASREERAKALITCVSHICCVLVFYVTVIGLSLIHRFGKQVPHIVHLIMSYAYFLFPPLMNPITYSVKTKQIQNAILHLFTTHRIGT
Outline: as §1

OR51B6 (Homo sapiens) = OR51B6 (Homo sapiens) (UniProt Q9H340)
Outline: as §1

OR51D1 (Homo sapiens) = OR51D1 (Homo sapiens) (UniProt Q8NGF3)
Outline: as §1

OR51E2 (Homo sapiens) = target: T3, OR51E2 (Homo sapiens) (UniProt Q9H255)
T3 sequence (whole entry): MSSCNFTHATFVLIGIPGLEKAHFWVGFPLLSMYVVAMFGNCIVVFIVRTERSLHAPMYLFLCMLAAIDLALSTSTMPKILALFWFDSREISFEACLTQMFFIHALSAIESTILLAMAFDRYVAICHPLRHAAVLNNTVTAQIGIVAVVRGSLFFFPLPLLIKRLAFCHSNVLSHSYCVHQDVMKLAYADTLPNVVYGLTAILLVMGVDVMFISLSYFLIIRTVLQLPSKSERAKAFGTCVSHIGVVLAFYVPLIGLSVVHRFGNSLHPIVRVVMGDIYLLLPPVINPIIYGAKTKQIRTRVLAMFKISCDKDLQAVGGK
Outline: as §1

OR51E1 (Homo sapiens) [1] = target: T4, OR51E1 (Homo sapiens) (UniProt Q8TCB6)
T4 sequence (whole entry): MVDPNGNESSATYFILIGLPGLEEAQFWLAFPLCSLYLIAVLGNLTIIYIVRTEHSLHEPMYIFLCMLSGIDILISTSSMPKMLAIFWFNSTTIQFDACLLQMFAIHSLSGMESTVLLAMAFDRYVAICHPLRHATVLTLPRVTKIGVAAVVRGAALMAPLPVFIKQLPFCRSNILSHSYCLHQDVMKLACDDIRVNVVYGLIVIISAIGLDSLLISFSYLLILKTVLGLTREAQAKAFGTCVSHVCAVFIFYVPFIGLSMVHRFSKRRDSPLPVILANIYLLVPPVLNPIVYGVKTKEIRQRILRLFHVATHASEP
Outline: as §1

OR4Q3 T135A = system: OR4Q3 T135A
Outline: as §1

OR51E1 (Homo sapiens) [2] = target: OR51E1 (Homo sapiens) (UniProt Q8TCB6); remark: listed apart in the source
Outline: as §1
Target sequence in this assay (Q8TCB6 whole entry): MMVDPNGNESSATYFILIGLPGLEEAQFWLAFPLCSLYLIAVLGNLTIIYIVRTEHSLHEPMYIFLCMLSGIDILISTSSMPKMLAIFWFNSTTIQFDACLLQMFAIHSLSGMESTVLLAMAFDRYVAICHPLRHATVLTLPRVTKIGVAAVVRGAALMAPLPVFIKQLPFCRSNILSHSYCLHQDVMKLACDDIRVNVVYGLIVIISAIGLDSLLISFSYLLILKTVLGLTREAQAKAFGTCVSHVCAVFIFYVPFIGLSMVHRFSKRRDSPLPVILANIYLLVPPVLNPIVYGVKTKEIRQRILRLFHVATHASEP

Measured: odorant receptor agonist call

Chain of OR51D1 (Homo sapiens) (Q8NGF3 whole entry): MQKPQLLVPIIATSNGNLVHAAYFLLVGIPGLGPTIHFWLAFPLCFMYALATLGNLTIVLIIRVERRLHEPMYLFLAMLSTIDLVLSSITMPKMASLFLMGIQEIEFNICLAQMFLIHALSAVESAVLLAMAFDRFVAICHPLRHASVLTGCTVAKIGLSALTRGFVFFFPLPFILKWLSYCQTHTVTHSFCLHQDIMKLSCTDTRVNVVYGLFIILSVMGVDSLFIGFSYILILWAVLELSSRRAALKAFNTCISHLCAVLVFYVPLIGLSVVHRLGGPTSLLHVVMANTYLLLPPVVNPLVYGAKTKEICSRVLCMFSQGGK
Chain of OR51A7 (Homo sapiens) (Q8NH64 whole entry): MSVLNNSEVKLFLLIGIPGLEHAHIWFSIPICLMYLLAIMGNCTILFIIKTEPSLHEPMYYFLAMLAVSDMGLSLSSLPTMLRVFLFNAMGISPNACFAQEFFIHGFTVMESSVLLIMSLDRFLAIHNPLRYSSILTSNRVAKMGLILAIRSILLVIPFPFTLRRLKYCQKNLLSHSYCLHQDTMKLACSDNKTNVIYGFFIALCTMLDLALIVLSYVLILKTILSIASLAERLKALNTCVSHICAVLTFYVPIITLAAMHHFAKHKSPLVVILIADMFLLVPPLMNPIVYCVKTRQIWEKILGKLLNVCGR
Chain of OR4P4 (Homo sapiens) (Q8NGL7 whole entry): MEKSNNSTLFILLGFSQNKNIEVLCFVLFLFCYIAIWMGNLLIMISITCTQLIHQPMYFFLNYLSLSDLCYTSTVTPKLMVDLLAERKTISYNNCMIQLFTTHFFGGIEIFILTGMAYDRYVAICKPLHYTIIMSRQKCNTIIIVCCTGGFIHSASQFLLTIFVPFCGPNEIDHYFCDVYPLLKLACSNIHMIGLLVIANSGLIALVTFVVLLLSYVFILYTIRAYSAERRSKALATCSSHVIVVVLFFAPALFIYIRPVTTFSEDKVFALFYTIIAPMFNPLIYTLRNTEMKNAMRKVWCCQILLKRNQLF
Chain of OR4X1 (Homo sapiens) (Q8NH49 whole entry): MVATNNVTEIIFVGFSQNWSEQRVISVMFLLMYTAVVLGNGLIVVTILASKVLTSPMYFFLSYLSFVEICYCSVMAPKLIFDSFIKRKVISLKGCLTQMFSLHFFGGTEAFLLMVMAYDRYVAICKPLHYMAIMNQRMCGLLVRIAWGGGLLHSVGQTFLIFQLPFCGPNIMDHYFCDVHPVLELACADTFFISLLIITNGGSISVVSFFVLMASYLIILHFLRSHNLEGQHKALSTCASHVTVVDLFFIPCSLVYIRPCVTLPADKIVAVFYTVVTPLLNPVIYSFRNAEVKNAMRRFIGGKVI
Chain of OR51B6 (Homo sapiens) (Q9H340 whole entry): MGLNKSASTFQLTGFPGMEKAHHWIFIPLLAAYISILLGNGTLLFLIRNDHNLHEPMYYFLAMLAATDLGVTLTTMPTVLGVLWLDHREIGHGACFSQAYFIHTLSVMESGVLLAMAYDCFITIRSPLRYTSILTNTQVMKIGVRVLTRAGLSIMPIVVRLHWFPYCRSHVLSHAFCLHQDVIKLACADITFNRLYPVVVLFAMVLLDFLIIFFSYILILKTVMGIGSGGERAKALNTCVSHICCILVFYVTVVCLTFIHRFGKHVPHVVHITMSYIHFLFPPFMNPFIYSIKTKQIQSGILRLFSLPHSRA
Chain of OR51A2 (Homo sapiens) (Q8NGJ7 whole entry): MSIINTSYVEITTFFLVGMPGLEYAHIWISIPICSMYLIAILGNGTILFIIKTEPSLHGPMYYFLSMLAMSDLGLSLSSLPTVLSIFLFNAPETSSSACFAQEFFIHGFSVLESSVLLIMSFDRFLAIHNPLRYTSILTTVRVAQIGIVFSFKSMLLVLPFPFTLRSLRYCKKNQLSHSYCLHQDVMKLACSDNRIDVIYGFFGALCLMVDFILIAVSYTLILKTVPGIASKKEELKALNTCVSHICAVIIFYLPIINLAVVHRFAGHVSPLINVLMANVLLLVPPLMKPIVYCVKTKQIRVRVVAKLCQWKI
Chain of OR4X2 (Homo sapiens) (Q8NGF9 whole entry): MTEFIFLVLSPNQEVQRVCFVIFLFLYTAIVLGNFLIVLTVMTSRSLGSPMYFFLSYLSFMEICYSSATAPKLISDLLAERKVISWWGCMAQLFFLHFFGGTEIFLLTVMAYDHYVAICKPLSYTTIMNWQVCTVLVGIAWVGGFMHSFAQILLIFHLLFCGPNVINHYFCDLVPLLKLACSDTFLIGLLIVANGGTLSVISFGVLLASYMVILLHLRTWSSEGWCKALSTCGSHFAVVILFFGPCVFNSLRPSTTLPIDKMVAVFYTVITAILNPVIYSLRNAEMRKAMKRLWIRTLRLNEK
Chain of OR51A4 (Homo sapiens) (Q8NGJ6 whole entry): as the sequence (Q8NGJ7 whole entry) above, with G59E, T94I, S97N, S167N, P227L, E235Q, G267R, M288T, K289N, W311R counted along it
Chain of OR51B2 (Homo sapiens) (Q9Y5P1 whole entry): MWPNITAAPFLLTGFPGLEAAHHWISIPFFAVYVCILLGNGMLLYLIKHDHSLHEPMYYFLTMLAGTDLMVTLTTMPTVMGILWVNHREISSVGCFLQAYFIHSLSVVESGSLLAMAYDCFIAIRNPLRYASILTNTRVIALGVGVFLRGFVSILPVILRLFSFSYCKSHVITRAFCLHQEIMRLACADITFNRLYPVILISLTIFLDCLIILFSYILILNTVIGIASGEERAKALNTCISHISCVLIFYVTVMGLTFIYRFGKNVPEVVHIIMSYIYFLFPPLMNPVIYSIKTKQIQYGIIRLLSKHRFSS
Chain of OR51B4 (Homo sapiens) (Q9Y5P0 whole entry): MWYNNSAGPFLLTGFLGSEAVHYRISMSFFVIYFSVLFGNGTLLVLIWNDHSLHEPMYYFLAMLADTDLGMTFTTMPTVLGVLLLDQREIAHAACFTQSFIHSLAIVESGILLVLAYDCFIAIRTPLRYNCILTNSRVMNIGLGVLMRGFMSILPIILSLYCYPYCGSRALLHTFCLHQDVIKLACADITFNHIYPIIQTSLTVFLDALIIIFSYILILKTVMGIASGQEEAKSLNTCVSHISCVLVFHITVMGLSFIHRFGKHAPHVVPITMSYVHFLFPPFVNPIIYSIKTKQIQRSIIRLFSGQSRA
Chain of OR4S2 (Homo sapiens) (Q8NH73 whole entry): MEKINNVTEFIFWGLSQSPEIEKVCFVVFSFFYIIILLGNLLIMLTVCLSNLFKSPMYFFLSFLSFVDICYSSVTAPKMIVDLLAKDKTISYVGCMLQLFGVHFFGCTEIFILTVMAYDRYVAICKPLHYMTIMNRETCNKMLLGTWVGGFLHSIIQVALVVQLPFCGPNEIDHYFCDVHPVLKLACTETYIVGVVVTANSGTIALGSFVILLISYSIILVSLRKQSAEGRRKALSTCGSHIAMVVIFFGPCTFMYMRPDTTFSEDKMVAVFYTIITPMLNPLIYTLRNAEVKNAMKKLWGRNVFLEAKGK
Chain of OR4S1 (Homo sapiens) (Q8NGB4 whole entry): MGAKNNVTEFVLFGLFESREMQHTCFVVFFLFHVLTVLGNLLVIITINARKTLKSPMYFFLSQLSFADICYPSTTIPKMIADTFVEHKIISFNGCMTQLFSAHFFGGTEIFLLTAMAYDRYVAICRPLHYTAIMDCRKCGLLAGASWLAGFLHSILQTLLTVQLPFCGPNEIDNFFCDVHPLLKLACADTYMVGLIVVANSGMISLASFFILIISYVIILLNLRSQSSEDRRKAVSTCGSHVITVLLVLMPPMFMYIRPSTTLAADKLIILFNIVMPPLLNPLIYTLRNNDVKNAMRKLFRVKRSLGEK
Chain of OR4Q2 (Homo sapiens) (P0C623 as listed by the source): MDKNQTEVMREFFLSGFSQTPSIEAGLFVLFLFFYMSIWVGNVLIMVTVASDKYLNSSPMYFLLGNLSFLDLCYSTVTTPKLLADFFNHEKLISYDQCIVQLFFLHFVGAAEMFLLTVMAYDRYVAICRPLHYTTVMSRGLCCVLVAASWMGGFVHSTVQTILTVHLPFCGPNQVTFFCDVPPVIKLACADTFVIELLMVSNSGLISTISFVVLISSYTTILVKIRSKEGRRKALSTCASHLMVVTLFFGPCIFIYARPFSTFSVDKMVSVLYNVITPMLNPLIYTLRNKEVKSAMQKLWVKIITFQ
Chain of OR4Q3 (as listed by the source): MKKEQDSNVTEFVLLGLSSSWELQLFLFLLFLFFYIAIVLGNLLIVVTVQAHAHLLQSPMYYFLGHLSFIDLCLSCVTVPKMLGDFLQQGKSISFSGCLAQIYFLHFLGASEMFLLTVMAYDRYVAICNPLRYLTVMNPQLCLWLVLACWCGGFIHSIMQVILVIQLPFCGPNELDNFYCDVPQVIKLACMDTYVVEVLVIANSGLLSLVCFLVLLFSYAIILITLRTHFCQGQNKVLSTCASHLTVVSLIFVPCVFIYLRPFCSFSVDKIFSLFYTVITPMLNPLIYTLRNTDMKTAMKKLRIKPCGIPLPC
Chain of OR4Q3 T135A (as listed by the source, stated change not applied): as the sequence (as listed by the source) above, with T135A, L238F counted along it

CCCCOC(=O)c1ccccc1N
inactive: OR4Q3
active: OR4Q3 (Homo sapiens)

Cc1c([N+](=O)[O-])c(C)c([N+](=O)[O-])c(C(C)(C)C)c1[N+](=O)[O-]
not listed: OR4Q3 | OR51E1 (Homo sapiens) [1] | OR4Q3 T135A | OR51E1 (Homo sapiens) [2]
inactive: all other assays above

CCC1CCC(=O)O1 (centres undefined)
inactive: OR51E1 (Homo sapiens) [1] | OR51E2 (Homo sapiens)

Cc1cccc(C)c1
inactive: OR51B5 (Homo sapiens)

O=c1cc(O)c2ccccc2o1
inactive: OR51E1 (Homo sapiens) [1] | OR51E2 (Homo sapiens)

COc1ccc(C=O)cc1
inactive: OR51B5 (Homo sapiens)

C=CCOC(=O)Cc1ccccc1
not listed: OR4Q3 | OR4Q2 (Homo sapiens)
inactive: all other assays above

C=CCc1ccccc1
inactive: OR51E1 (Homo sapiens) [1] | OR51E2 (Homo sapiens)
